This is an account of results in ChEMBL document CHEMBL1156906, “Synthesis and structure-activity relationship of botryllamides that block the ABCG2 multidrug transporter” (Bioorg Med Chem Lett, 2010).

Molecules are shown by their SMILES. Some results are limits rather than exact numbers.

The experiment addresses T1, Broad substrate specificity ATP-binding cassette transporter ABCG2 (Homo sapiens, UniProt Q9UNQ0).
T1 sequence (Q9UNQ0 whole entry): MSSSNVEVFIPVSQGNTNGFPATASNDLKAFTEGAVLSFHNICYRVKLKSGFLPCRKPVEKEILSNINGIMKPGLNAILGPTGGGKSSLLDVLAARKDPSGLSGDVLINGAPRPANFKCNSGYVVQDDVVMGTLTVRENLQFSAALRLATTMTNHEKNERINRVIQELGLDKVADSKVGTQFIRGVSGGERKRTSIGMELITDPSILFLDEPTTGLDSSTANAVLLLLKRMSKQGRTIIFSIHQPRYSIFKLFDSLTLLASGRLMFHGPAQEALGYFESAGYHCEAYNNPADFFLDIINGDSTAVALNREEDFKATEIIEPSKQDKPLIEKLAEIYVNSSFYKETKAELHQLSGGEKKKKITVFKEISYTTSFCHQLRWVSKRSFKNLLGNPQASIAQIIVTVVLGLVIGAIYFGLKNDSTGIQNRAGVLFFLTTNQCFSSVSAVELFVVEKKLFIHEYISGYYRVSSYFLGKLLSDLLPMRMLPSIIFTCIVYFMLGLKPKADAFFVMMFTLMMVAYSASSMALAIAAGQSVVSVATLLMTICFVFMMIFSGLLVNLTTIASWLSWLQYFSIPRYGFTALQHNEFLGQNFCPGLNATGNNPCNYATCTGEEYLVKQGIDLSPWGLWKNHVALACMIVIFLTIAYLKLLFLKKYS
In words: Inhibition of ABCG2 expressed in human NCI-H460/MX20 cells assessed as accumulation of ABCG2 substrate pheophorbide-A. Format: cell-based. The gist of the method:
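Cell-based assay in cells overexpressing ABCG2, measuring intracellular accumulation of the fluorescent ABCG2 substrate pheophorbide-a. Medium removed and cells washed with PBS before reading intracellular fluorescence. […] IC50 reported ± SD.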
On to `CO/C(=C\c1ccc(OCc2ccccc2)cc1)C(=O)N/C=C/c1ccc(O)cc1`, for which the IC50 is above 100 µM.

In the case of `CO/C(=C\c1ccc(OC)cc1)C(=O)N/C=C/c1ccc(O)cc1`, the IC50 was 6.4 µM. The figure for `CO/C(=C\c1ccc(O)cc1)C(=O)NCCc1ccc(O)cc1` is 25.2 µM. Turning to `O=C(/C=C/c1ccc(O)cc1)N/C=C/c1ccc(O)cc1`, the IC50 is above 100 µM.

Turning to `COC(Cc1ccc(O)cc1)C(=O)NCCc1ccc(O)cc1` (configuration not stated), the IC50 is above 100 µM. For the compound `CO/C(=C\c1ccc(O)cc1)C(=O)O`, the IC50 was above 100 µM. As for `COC(Cc1ccc(O)cc1)C(=O)N/C=C/c1ccc(O)cc1` (configuration not stated), the figure is above 100 µM; as for `CO/C(=C\c1ccc(O)cc1)C(=O)NCC(O)c1ccc(O)cc1` (configuration not stated), above 100 µM; as for `CO/C(=C\c1ccccc1)C(=O)N/C=C/c1ccc(O)cc1`, 15.4 µM. Turning to `CO/C(=C\c1cc(Br)c(O)c(Br)c1)C(=O)N/C=C/c1ccc(OC(C)=O)cc1`, the IC50 came to 23.2 µM. The figure for `CO/C(=C\c1ccc(O)c(O)c1)C(=O)N/C=C/c1ccc(O)cc1` is 18.8 µM. On to `CO/C(=C\c1cc(Br)c(O)c(Br)c1)C(=O)N/C=C/c1ccc(O)cc1`, for which the IC50 was found to be 11.1 µM.

The term IC50 denotes the concentration that gives 50% inhibition.
